# Laboratory results as given in ChEMBL document CHEMBL4834477, “Synthesis and biological evaluation of novel purinyl quinazolinone derivatives as PI3Kδ-specific inhibitors for the treatment of hematologic malignancies” (Bioorg Med Chem, 2021).
# Activity calls are given as the source filed them. No cut-off for these calls is given here.
# Tests used:
# MOLT-4 [1] = experiment: Antiproliferative activity against human MOLT-4 cells assessed as cell viability at 20 uM by CellTiter-Glo luminescent cell viability assay (reference value: 100%); type: functional; settings: read-out: Activity
# [2] = Cmax in Sprague-Dawley rat at 3 mg/kg, po measured for 24 hrs by LC-MS/MS analysis; type: ADME, organism-based; parameters: route oral, time 24 hrs, dose 3 mg/kg; settings: in vivo
# Procedure, shortened: (§1)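 Sprague-Dawley rats dosed orally at 1 or 3 mg/kg, three animals per group. Blood sampled at 0.25, 0.5, 1, 2, 4, 8 and 24 h post-dose. Plasma separated by centrifugation, extracted and quantified by LC-MS/MS. PK parameters (Cmax, AUClast, Tmax, t1/2) derived by non-compartmental software.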
# [3] = molecular target: T1, Phosphatidylinositol 4,5-bisphosphate 3-kinase catalytic subunit delta isoform (Homo sapiens) (UniProt O00329); experiment: Inhibition of PI3Kdelta in human SU-DHL-5 cells assessed as inhibition of AKT phosphorylation at Thr308 residue at 1 to 5 uM measured after 3 hrs by western blot assay; type: cell-based; settings: dose 1-5 µM
# T1 sequence (whole entry): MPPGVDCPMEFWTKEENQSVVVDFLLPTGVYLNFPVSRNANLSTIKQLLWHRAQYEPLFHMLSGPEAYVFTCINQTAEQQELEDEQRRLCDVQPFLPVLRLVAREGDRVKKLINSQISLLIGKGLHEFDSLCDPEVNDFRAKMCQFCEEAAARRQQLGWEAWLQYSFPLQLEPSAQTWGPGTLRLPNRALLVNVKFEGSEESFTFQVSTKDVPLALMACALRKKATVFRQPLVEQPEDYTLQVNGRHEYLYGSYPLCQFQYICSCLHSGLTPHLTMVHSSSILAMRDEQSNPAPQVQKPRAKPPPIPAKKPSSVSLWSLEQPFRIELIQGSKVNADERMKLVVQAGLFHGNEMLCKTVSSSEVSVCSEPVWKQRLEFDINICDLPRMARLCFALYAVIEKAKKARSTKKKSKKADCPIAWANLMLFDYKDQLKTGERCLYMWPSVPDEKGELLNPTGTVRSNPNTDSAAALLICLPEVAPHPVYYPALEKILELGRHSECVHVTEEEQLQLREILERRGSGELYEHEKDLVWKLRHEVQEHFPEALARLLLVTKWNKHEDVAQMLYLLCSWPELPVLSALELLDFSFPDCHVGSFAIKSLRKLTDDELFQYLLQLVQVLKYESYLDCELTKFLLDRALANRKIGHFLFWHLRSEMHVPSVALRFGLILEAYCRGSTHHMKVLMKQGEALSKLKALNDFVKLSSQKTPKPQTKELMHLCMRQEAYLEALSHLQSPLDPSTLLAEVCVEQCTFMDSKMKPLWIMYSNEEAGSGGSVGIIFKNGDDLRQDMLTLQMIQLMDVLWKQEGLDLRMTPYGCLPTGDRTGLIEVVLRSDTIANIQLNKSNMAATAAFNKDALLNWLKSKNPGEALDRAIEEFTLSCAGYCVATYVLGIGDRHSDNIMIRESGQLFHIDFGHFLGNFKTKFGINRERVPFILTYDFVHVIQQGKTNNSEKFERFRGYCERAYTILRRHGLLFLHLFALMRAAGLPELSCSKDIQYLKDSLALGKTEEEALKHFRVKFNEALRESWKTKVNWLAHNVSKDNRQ
# Procedure, shortened: (§2)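 Treatment lasted 3 h: SUDHL-5 at 1 μM, MOLT-4 at 5 μM. Cells washed twice in cold PBS and lysed. Proteins resolved on 10–12% SDS-PAGE and blotted to PVDF. Probed for p-AKT S473, p-AKT T308, p-S6 and p-4E-BP1, with β-actin as loading control.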
# [4] = AUC (last) in Sprague-Dawley rat at 3 mg/kg, po measured for 24 hrs by LC-MS/MS analysis; type: ADME, organism-based; parameters: route oral, time 24 hrs, dose 3 mg/kg; settings: in vivo; procedure, shortened: as §1
# [5] = molecular target: T1, Phosphatidylinositol 4,5-bisphosphate 3-kinase catalytic subunit delta isoform (Homo sapiens); experiment: Inhibition of PI3Kdelta in human MOLT-4 cells assessed as inhibition of S6 phosphorylation at 1 to 5 uM measured after 3 hrs by western blot assay; type: cell-based; settings: dose 1-5 µM; procedure, shortened: as §2
# [6] = molecular target: T1, Phosphatidylinositol 4,5-bisphosphate 3-kinase catalytic subunit delta isoform (Homo sapiens); experiment: Inhibition of PI3Kdelta in human MOLT-4 cells assessed as inhibition of AKT phosphorylation at Thr308 residue at 1 to 5 uM measured after 3 hrs by western blot assay; type: cell-based; settings: dose 1-5 µM; procedure, shortened: as §2
# MOLT-4 [7] = experiment: Induction of apoptosis in human MOLT-4 cells assessed as late apoptotic cells at 20 uM measured after 24 hrs by AnnexinV-FITC/PI staining based flowcytometry method (reference value: 2.17%); type: functional
# Procedure, shortened: (§3)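 Cells exposed to 20 μM compound for 24 h, washed with cold PBS, and stained with Annexin V-FITC and propidium iodide for 15 min at room temperature. Viable, early apoptotic, late apoptotic and necrotic populations quantified by flow cytometry.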
# MOLT-4 [8] = experiment: Induction of apoptosis in human MOLT-4 cells assessed as early apoptotic cells at 20 uM measured after 24 hrs by AnnexinV-FITC/PI staining based flowcytometry method (reference value: 2.04%); type: functional; procedure, shortened: as §3
# MOLT-4 [9] = experiment: Induction of apoptosis in human MOLT-4 cells assessed as viable cells at 20 uM measured after 24 hrs by AnnexinV-FITC/PI staining based flowcytometry method (reference value: 95.3%); type: functional; settings: read-out: Activity; procedure, shortened: as §3
# SU-DHL10 [10] = experiment: Induction of apoptosis in human SU-DHL-10 cells assessed as late apoptotic cells at 20 uM measured after 24 hrs by AnnexinV-FITC/PI staining based flowcytometry method (reference value: 3.48%); type: functional; procedure, shortened: as §3
# SU-DHL10 [11] = experiment: Induction of apoptosis in human SU-DHL-10 cells assessed as necrotic cells at 20 uM measured after 24 hrs by AnnexinV-FITC/PI staining based flowcytometry method (reference value: 0.2%); type: functional; procedure, shortened: as §3
# MOLT-4 [12] = experiment: Antitumour activity against human MOLT-4 cells xenografted in Balb/c nude mouse assessed as inhibition of tumour growth at 10 mg/kg, po administered via gavage qd for 57 days; type: functional; settings: MOLT-4, po, 1368 h, time 57 day, read-out: TGI
# Procedure, shortened: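 MOLT-4 cells (2×10^6 in 0.1 mL D-PBS) implanted subcutaneously on the back of BALB/c-nude mice. Once tumours grew, mice were dosed daily by oral gavage at 10 mg/kg for 57 consecutive days. Tumours measured by caliper, with volume = ½ × […]. Body weight was tracked over the same period.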
# [13] = molecular target: T1, Phosphatidylinositol 4,5-bisphosphate 3-kinase catalytic subunit delta isoform (Homo sapiens); experiment: Inhibition of PI3Kdelta in human MOLT-4 cells assessed as inhibition of 4EBP1 phosphorylation at 1 to 5 uM measured after 3 hrs by western blot assay; type: cell-based; settings: dose 1-5 µM; procedure, shortened: as §2
# [14] = molecular target: T1, Phosphatidylinositol 4,5-bisphosphate 3-kinase catalytic subunit delta isoform (Homo sapiens); experiment: Inhibition of PI3Kdelta in human MOLT-4 cells assessed as inhibition of AKT phosphorylation at Ser473 residue at 1 to 5 uM measured after 3 hrs by western blot assay; type: cell-based; settings: dose 1-5 µM; procedure, shortened: as §2
# [15] = molecular target: T1, Phosphatidylinositol 4,5-bisphosphate 3-kinase catalytic subunit delta isoform (Homo sapiens); experiment: Inhibition of PI3Kdelta in human SU-DHL-5 cells assessed as inhibition of 4EBP1 phosphorylation at 1 to 5 uM measured after 3 hrs by western blot assay; type: cell-based; settings: dose 1-5 µM; procedure, shortened: as §2
# [16] = Half life in Sprague-Dawley rat at 3 mg/kg, po measured for 24 hrs by LC-MS/MS analysis; type: ADME, organism-based; settings: in vivo; procedure, shortened: as §1
# SU-DHL10 [17] = experiment: Induction of apoptosis in human SU-DHL-10 cells assessed as early apoptotic cells at 20 uM measured after 24 hrs by AnnexinV-FITC/PI staining based flowcytometry method (reference value: 6.32%); type: functional; procedure, shortened: as §3
# [18] = Tmax in Sprague-Dawley rat at 3 mg/kg, po measured for 24 hrs by LC-MS/MS analysis; type: ADME, organism-based; settings: in vivo; procedure, shortened: as §1
Cmax [2] [ng/mL],inhibition [3],AUC(0-t) at 24 h [4] [ng·h/mL],inhibition [5],inhibition [6],inhibition [13],inhibition [14],inhibition [15],half-life [16] [h],Tmax [18] [h],Structure (SMILES),viability at 20 µM (MOLT-4 [1]) [%],Activity (MOLT-4 [7]) [%],Activity (MOLT-4 [8]) [%],viability at 20 µM (MOLT-4 [9]) [%],Activity (SU-DHL10 [10]) [%],Activity (SU-DHL10 [11]) [%],inhibition in vivo at 10 mg/kg/day (MOLT-4 [12]) [%],Activity (SU-DHL10 [17]) [%]
41.9,Active,255,Active,Active,Active,Active,Active,7.7,1,O=c1c2c(F)cccc2nc([C@@H](Nc2ncnc3nc[nH]c23)C2CC2)n1-c1ccccc1,63.1,30.3,17.8,49.5,24.2,1.77,55.1,54.3
11.1,Active,37.2,Active,Active,Active,Active,Active,8.3,0.5,Cc1cccc2nc([C@@H](Nc3ncnc4nc[nH]c34)C3CC3)n(-c3ccccc3)c(=O)c12,14.6,42.3,13.4,41,45.9,4.16,56.7,34.9
